Measured values taken from ChEMBL document CHEMBL4257553, “Novel organophosphorus aminopyrimidines as unique structural DNA-targeting membrane active inhibitors towards drug-resistant methicillin-resistant Staphylococcus aureus” (Medchemcomm, 2018).
Converted amounts (≈) assume the structure as drawn. The source made the active and inactive calls. The calls are words filed in the database; no cut-off is given here.

How the values were obtained:
Staphylococcus aureus [1] = test: Antibacterial activity against methicillin resistant Staphylococcus aureus after 24 hrs by microbroth dilution method; type: functional
Outline: (§1)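 Tested by CLSI-standard broth microdilution against a panel of eleven bacterial strains, Gram-positive and Gram-negative, including MRSA.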

Staphylococcus aureus [2] = test: Antibacterial activity against Staphylococcus aureus ATCC 25923 after 24 hrs by microbroth dilution method; type: functional; details: ATCC 25923, 24 h; outline: as §1
Escherichia coli [3] = test: Antibacterial activity against Escherichia coli after 24 hrs by microbroth dilution method; type: functional; outline: as §1
Staphylococcus aureus [4] = test: Antibacterial activity against methicillin resistant Staphylococcus aureus after 16 serial passages measured after 12 hrs by microbroth dilution method; type: functional, organism-based
Outline: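 MRSA standard strain passaged serially with compound. Each passage starts from the bacteria grown at sub-MIC (0.5 × MIC), and the MIC is redetermined by the broth microdilution method at every passage.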

Cell membrane = test: Binding affinity to methicillin resistant Staphylococcus aureus cell membrane assessed as induction of membrane permeabilization at 12 times MIC measured for 10 to 70 mins by propidium iodide dye based fluorescence assay
Outline: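 MRSA cultured 12 h at 37 °C, centrifuged, washed and resuspended in 5 mM glucose/5 mM HEPES (1:1). Compound (12 × MIC) added to cuvette with cells and propidium iodide. PI uptake followed as fluorescence increase (ex 535 nm, em 617 nm).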

DNA [5] = test: Inhibition of neutral red dye binding to methicillin resistant Staphylococcus aureus DNA up to 3.5 x 10^-5mol/L by UV-Visible absorption spectra analysis; type: nucleic-acid assay
Outline: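 MRSA genomic DNA with A260/A280 > 1.8 in Tris-HCl buffer pH 7.4, combined with aqueous neutral red dye stock. Competitive displacement followed by UV-vis absorption spectroscopy.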

Pseudomonas aeruginosa [6] = test: Antibacterial activity against Pseudomonas aeruginosa ATCC 27853 after 24 hrs by microbroth dilution method; type: functional; details: ATCC 27853, 24 h; outline: as §1
DNA [7] = test: Binding affinity to methicillin resistant Staphylococcus aureus DNA by absorption spectra analysis; type: nucleic-acid assay
Aspergillus fumigatus [8] = test: Antifungal activity against Aspergillus fumigatus after 24 hrs by microbroth dilution method; type: functional
Escherichia coli [9] = test: Antibacterial activity against Escherichia coli ATCC 25922 after 24 hrs by microbroth dilution method; type: functional; details: ATCC 25922, 24 h; outline: as §1
DNA [10] = test: Binding affinity to methicillin resistant Staphylococcus aureus DNA assessed as hypochromic effect up to 3.5 x 10^-5mol/L by absorption spectra analysis; type: nucleic-acid assay
Acinetobacter baumannii = test: Antibacterial activity against Acinetobacter baumannii after 24 hrs by microbroth dilution method; type: functional; outline: as §1
Klebsiella pneumoniae = test: Antibacterial activity against Klebsiella pneumoniae after 24 hrs by microbroth dilution method; type: functional; outline: as §1
Enterococcus faecalis = test: Antibacterial activity against Enterococcus faecalis after 24 hrs by microbroth dilution method; type: functional; outline: as §1
Aspergillus fumigatus [11] = test: Potency index, ratio of fluconazole MIC to compound MIC for antifungal activity against Aspergillus fumigatus; type: functional
Pseudomonas aeruginosa [12] = test: Antibacterial activity against Pseudomonas aeruginosa after 24 hrs by microbroth dilution method; type: functional; outline: as §1
Staphylococcus aureus [13] = test: Antibacterial activity against Staphylococcus aureus after 24 hrs by microbroth dilution method; type: functional; outline: as §1
Staphylococcus aureus [14] = test: Antibacterial activity against Staphylococcus aureus ATCC 29213 after 24 hrs by microbroth dilution method; type: functional; details: ATCC 29213, 24 h; outline: as §1
Staphylococcus aureus [15] = test: Bactericidal activity against methicillin resistant Staphylococcus aureus assessed as reduction in bacterial load at 6 times MIC up to 1 hr by time kill assay; type: functional
Outline: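 MRSA grown 6 h at 37 °C and diluted to about 1.8 × 10^5 CFU/mL. Compound added at MIC and 6 × MIC, then incubated at 37 °C. Samples taken at 0, 30, 60, 90, 120, 240, 360 and 420 min, diluted 10-fold serially in 0.9% saline, plated on agar and counted after 24 h at 37 °C.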

[16] = Cytotoxicity against mouse L929 cells assessed as cell viability up to 128 ug/ml after 48 hrs by MTT assay relative to control; type: cell-based; details: read-out: Activity
Outline: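 Mouse fibroblast L929 cells grown in DMEM with 10% serum and 1% penicillin/streptomycin at 37 °C, 5% CO2, seeded and cultured 24 h. Compound diluted in medium and tested in triplicate at 0, 4, 8, 16, 32, 64, 128, 256 and 512 μg/mL for 48 h. MTT in PBS added for 3–4 h, formazan dissolved in DMSO, absorbance read at 570 nm (also stated 490 nm).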

Structure (SMILES)	MIC (Staphylococcus aureus [1])	MIC (Staphylococcus aureus [2])	MIC (Escherichia coli [3])	Activity (Staphylococcus aureus [4])	Activity (Cell membrane)	inhibition (DNA [5])	MIC (Pseudomonas aeruginosa [6])	K (DNA [7])	MIC (Aspergillus fumigatus [8])	MIC (Escherichia coli [9])	Activity (DNA [10])	MIC (Acinetobacter baumannii)	MIC (Klebsiella pneumoniae)	MIC (Enterococcus faecalis)	Ratio (Aspergillus fumigatus [11])	MIC (Pseudomonas aeruginosa [12])	MIC (Staphylococcus aureus [13])	MIC (Staphylococcus aureus [14])	Activity (Staphylococcus aureus [15])	viability at 48 h [16]
CCCCCn1c(CCCC)nc(Cl)c1C(Nc1ncccn1)P(=O)(OCC)OCC (configuration not stated)	4 µg/mL (≈ 8.48 µM)	32 µg/mL (≈ 67.8 µM)	128 µg/mL (≈ 271 µM)	Active	Active	Active	64 µg/mL (≈ 136 µM)	6.84 ×10³ L/mol	> 16 µg/mL	16 µg/mL (≈ 33.9 µM)	Active	32 µg/mL (≈ 67.8 µM)	8 µg/mL (≈ 17 µM)	8 µg/mL (≈ 17 µM)	16	64 µg/mL (≈ 136 µM)	64 µg/mL (≈ 136 µM)	64 µg/mL (≈ 136 µM)	>3 deltalog10CFU/ml	≤ 80%
O=[N+]([O-])c1ccc(C(Nc2ncccn2)P(=O)(O)O)cc1 (configuration not stated)	128 µg/mL (≈ 413 µM)	128 µg/mL (≈ 413 µM)	128 µg/mL (≈ 413 µM)				256 µg/mL (≈ 825 µM)		> 16 µg/mL	128 µg/mL (≈ 413 µM)		256 µg/mL (≈ 825 µM)	256 µg/mL (≈ 825 µM)	128 µg/mL (≈ 413 µM)	16	128 µg/mL (≈ 413 µM)	128 µg/mL (≈ 413 µM)	128 µg/mL (≈ 413 µM)		
CCOP(=O)(OCC)C(Nc1ncccn1)c1cn(CC)c2ccccc12 (configuration not stated)	4 µg/mL (≈ 10.3 µM)	64 µg/mL (≈ 165 µM)	256 µg/mL (≈ 659 µM)				128 µg/mL (≈ 330 µM)		> 16 µg/mL	256 µg/mL (≈ 659 µM)		64 µg/mL (≈ 165 µM)	64 µg/mL (≈ 165 µM)	128 µg/mL (≈ 330 µM)	16	256 µg/mL (≈ 659 µM)	64 µg/mL (≈ 165 µM)	256 µg/mL (≈ 659 µM)		
CCOP(=O)(OCC)C(Nc1ncccn1)c1ccc2c(c1)c1cc(C=O)ccc1n2CC (configuration not stated)	128 µg/mL (≈ 274 µM)	256 µg/mL (≈ 549 µM)	512 µg/mL (≈ 1100 µM)				256 µg/mL (≈ 549 µM)		> 16 µg/mL	256 µg/mL (≈ 549 µM)		128 µg/mL (≈ 274 µM)	256 µg/mL (≈ 549 µM)	16 µg/mL (≈ 34.3 µM)	16	256 µg/mL (≈ 549 µM)	256 µg/mL (≈ 549 µM)	256 µg/mL (≈ 549 µM)		
CCOP(=O)(OCC)C(Nc1ncccn1)c1ccc2oc(=O)ccc2c1 (configuration not stated)	256 µg/mL (≈ 658 µM)	64 µg/mL (≈ 164 µM)	512 µg/mL (≈ 1320 µM)				512 µg/mL (≈ 1320 µM)		> 16 µg/mL	256 µg/mL (≈ 658 µM)		64 µg/mL (≈ 164 µM)	512 µg/mL (≈ 1320 µM)	512 µg/mL (≈ 1320 µM)	16	64 µg/mL (≈ 164 µM)	128 µg/mL (≈ 329 µM)	128 µg/mL (≈ 329 µM)		
